According to ChEMBL document CHEMBL1121836, “Effect of structural change on acute toxicity and antiinflammatory activity in a series of imidazothiazoles and thiazolobenzimidazoles” (J Med Chem, 1981):
Where “and” joins values, the source holds several entries; their conditions need not be identical. Identical values can stand only once.

What was measured:
Mus musculus [1] = assay: Compound was evaluated for the percent reduction of carrageenan induced edema in mice at dose of 10 mg/kg; type: functional
Mus musculus [2] = assay: Compound was evaluated for the percent reduction of carrageenan induced edema in mice at dose of 100 mg/kg; type: functional
Mus musculus [3] = assay: Compound was evaluated for the percent reduction of carrageenan induced edema in mice at dose of 30 mg/kg; type: functional
Mus musculus [4] = assay: Compound was evaluated for the percent reduction of carrageenan induced edema in mice at dose of 200 mg/kg; type: functional
[5] = (§1) Compound was evaluated for the toxicity in mice; type: organism-based; conditions: mouse, in vivo
Mus musculus [6] = assay: Compound was evaluated for the percent reduction of carrageenan induced edema in mice at dose of 40 mg/kg; type: functional
Mus musculus [7] = assay: Compound was evaluated for the percent reduction of carrageenan induced edema in mice at dose of 1 mg/kg; type: functional
Mus musculus [8] = assay: Compound was evaluated for the percent reduction of carrageenan induced edema in mice at dose of 25 mg/kg; type: functional
Mus musculus [9] = assay: Compound was evaluated for the percent reduction of carrageenan induced edema in mice at dose of 50 mg/kg; type: functional
Mus musculus [10] = species on record: Mus musculus; assay: as §1; type: organism-based; conditions: in vivo
Rattus norvegicus [11] = assay: Compound was evaluated in the developed adjuvant arthritis assay at a dose of 10 mg/kg for the percent reduction of carrageenan induced edema (LHF) on 21st day; type: functional
In short: (§2)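 Rats received 0.1 mL heat-killed Mycobacterium tuberculosis suspension (3.5 mg/mL) into the left hind footpad on day 1. On day 20, animals with developed arthritis (all four paws swollen, tail and ears involved) were used. Oral gavage in 0.25% methylcellulose (0.005 mL/g) on days 20 and 22. Hind paw volumes were recorded daily on days 20–23. Mean group volume is expressed as percent change from day 20.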

Rattus norvegicus [12] = assay: Compound was evaluated in the developed adjuvant arthritis assay at a dose of 10 mg/kg for the percent reduction of carrageenan induced edema (LHF) on 22nd day; type: functional; in short: as §2
Rattus norvegicus [13] = assay: Compound was evaluated in the developed adjuvant arthritis assay at a dose of 10 mg/kg for the percent reduction of carrageenan induced edema (LHF) on 23rd day; type: functional; in short: as §2
Rattus norvegicus [14] = assay: Compound was evaluated in the developed adjuvant arthritis assay at a dose of 3 mg/kg for the percent reduction of carrageenan induced edema (LHF) on 22nd day; type: functional; in short: as §2
Rattus norvegicus [15] = assay: Compound was evaluated in the developed adjuvant arthritis assay at a dose of 3 mg/kg for the percent reduction of carrageenan induced edema (LHF) on 23rd day; type: functional; in short: as §2
Rattus norvegicus [16] = assay: Compound was evaluated in the developed adjuvant arthritis assay at a dose of 30 mg/kg for the percent reduction of carrageenan induced edema (LHF) on 21st day; type: functional; in short: as §2
Rattus norvegicus [17] = assay: Compound was evaluated in the developed adjuvant arthritis assay at a dose of 30 mg/kg for the percent reduction of carrageenan induced edema (LHF) on 22nd day; type: functional; in short: as §2
Rattus norvegicus [18] = assay: Compound was evaluated in the developed adjuvant arthritis assay at a dose of 30 mg/kg for the percent reduction of carrageenan induced edema (LHF) on 23rd day; type: functional; in short: as §2
Rattus norvegicus [19] = assay: Compound was evaluated in the developed adjuvant arthritis assay at a dose of 3 mg/kg for the percent reduction of carrageenan induced edema (LHF) on 21st day; type: functional; in short: as §2
Mus musculus [20] = assay: Percent analgesia in phenylquinone writhing assay at 100 mg/kg; type: functional
In short: (§3)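 Groups of 10 male mice were dosed orally with compound dissolved or suspended in 0.25% methylcellulose (0.25 mL per mouse). After the designated interval they were challenged ip with 0.25 mL of 0.02% phenylquinone in aqueous ethanol (95:5). Read-out is the percentage of mice protected from writhing.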

Mus musculus [21] = assay: Percent analgesia in phenylquinone writhing assay at 30 mg/kg; type: functional; in short: as §3
Mus musculus [22] = assay: Percent analgesia in phenylquinone writhing assay at 300 mg/kg; type: functional; in short: as §3
Mus musculus [23] = species on record: Mus musculus; assay: Dose giving one-half of average maximal [40%] response in carrageenan assay; type: functional
Mus musculus [24] = species on record: Mus musculus; assay: Dose giving one-half of average maximal [40%] response in phenylquinone writhing assay; type: functional
[25] = (§4) Neurotoxic dose that causes minimal recognizable neurotoxicity in 50% of animals tested; type: toxicity, organism-based; conditions: mouse, in vivo; read-out: NTD50
In short: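 NTD50 in mice is the oral or intraperitoneal dose causing minimal recognizable neurotoxicity in 50% of animals, judged by five end points, including a positional sense test (hind leg lowered over a table edge should be lifted back).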

Rattus norvegicus [26] = species on record: Rattus norvegicus; assay: (§5) Ulcerogenic dose that produced gastric lesions, ulcers and/or hemorrhage in 50% of the animals tested; type: functional, Stomach
In short: (§6)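 Ten male Sprague–Dawley rats (ca. 160 g) were fasted 24 h with water available, then dosed po with compound or vehicle. At 4 h they were killed with CO2, and stomachs were opened along the greater curvature. A nonbiased observer scored ulcers, pitting or hemorrhagic spots. UD50 (lesions in 50% of animals) was determined by Litchfield–Wilcoxon.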

Mus musculus [27] = assay: Percent analgesia in phenylquinone writhing assay at 10 mg/kg; type: functional; in short: as §3
Mus musculus [28] = assay: Percent analgesia in phenylquinone writhing assay at 3 mg/kg; type: functional; in short: as §3
Mus musculus [29] = species on record: Mus musculus; assay: as §4; type: functional
In short: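 Mice dosed orally or intraperitoneally; neurotoxicity scored on five end points, including a positional sense test in which a hind leg lowered over a table edge should be quickly lifted back to a normal position. NTD50 is the dose giving minimal recognizable neurotoxicity in 50% of animals tested.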

[30] = Lethal dose evaluated in NPP assay; type: toxicity, organism-based; conditions: mouse, in vivo
Mus musculus [31] = assay: Percent analgesia in phenylquinone writhing assay at 1 mg/kg; type: functional; in short: as §3
Mus musculus [32] = assay: Percent analgesia in phenylquinone writhing assay at 0.3 mg/kg; type: functional; in short: as §3
Mus musculus [33] = assay: Compound was evaluated for the percent reduction of carrageenan induced edema in mice at dose of 0.3 mg/kg; type: functional
Mus musculus [34] = assay: Compound was evaluated for the percent reduction of carrageenan induced edema in mice at dose of 1.0 mg/kg; type: functional
Mus musculus [35] = assay: Compound was evaluated for the percent reduction of carrageenan induced edema in mice at dose of 3.0 mg/kg; type: functional
Rattus norvegicus [36] = assay: Compound was evaluated in the developed adjuvant arthritis assay at a dose of 0.3 mg/kg for the percent reduction of carrageenan induced edema (LHF) on 22nd day; type: functional; in short: as §2
Rattus norvegicus [37] = assay: Compound was evaluated in the developed adjuvant arthritis assay at a dose of 0.3 mg/kg for the percent reduction of carrageenan induced edema (LHF) on 23rd day; type: functional; in short: as §2
Rattus norvegicus [38] = assay: Compound was evaluated in the developed adjuvant arthritis assay at a dose of 1 mg/kg for the percent reduction of carrageenan induced edema (LHF) on 21nd day; type: functional; in short: as §2
Rattus norvegicus [39] = assay: Compound was evaluated in the developed adjuvant arthritis assay at a dose of 1 mg/kg for the percent reduction of carrageenan induced edema (LHF) on 22nd day; type: functional; in short: as §2
Rattus norvegicus [40] = assay: Compound was evaluated in the developed adjuvant arthritis assay at a dose of 1 mg/kg for the percent reduction of carrageenan induced edema (LHF) on 23rd day; type: functional; in short: as §2
[41] = as §5; type: ADME, organism-based, Stomach; conditions: rat, in vivo; read-out: UD50 (the source's name); in short: as §6

## O=S(=O)(C1=C(c2ccccc2)N2CCN=C2S1)c1ccccc1
Mus musculus [1]
  Reduction: 10%
Mus musculus [2]
  Reduction: 15%
Mus musculus [3]
  Reduction: 6%

## CCOC(=O)C1(O)CSC2=NC3CCCCC3N21 (stereo not drawn)
Mus musculus [4]
  Reduction: 3%

## CC1=C(C(=O)Nc2c(C)cc(C)cc2C)SC2=NCCN21
[5]
  LD50: 60 mg/kg
Mus musculus [6]
  Reduction: 11%

## CC1=CSC2=NC(C)(C)CN12
[5]
  LD50: 60 mg/kg
Mus musculus [6]
  Reduction: 0%

## CC1=C(C(=O)Nc2c(C)cc(C)cc2C)SC2=NC(C)CN21 (stereo not drawn)
[5]
  LD50: 400 mg/kg
Mus musculus [4]
  Reduction: 24%

## CC1=C(C(=O)Nc2c(C)cc(C)cc2C)SC2=NC(C)(C)CN21
[5]
  LD50: 60 mg/kg
Mus musculus [6]
  Reduction: 3%

## CC(C)(C)C1=CSC2=NC3CCCCC3N12 (stereo not drawn)
[5]
  LD50: 20 mg/kg

## CC1=C(C(=O)N2C(C)CCC2C)SC2=NCCN21 (stereo not drawn)
[5]
  LD50: 240 mg/kg
Mus musculus [4]
  Reduction: 20%

## CC1=CSC2=NC3CCCCC3N12 (cis isomer)
[5]
  LD50: 20 mg/kg
Mus musculus [7]
  Reduction: 15%
Mus musculus [8]
  Reduction: 57%
Mus musculus [9]
  Reduction: 80%

## CC1=CSC2=NC3CCCCC3N12 (trans isomer)
Mus musculus [10]
  LD50: 20 mg/kg
Mus musculus [8]
  Reduction: 76%
Mus musculus [9]
  Reduction: 100%
Rattus norvegicus [11]
  Reduction: 10%
Rattus norvegicus [12]
  Reduction: 18%
Rattus norvegicus [13]
  Reduction: 19%
Rattus norvegicus [14]
  Reduction: 2%
Rattus norvegicus [15]
  Reduction: 2%
Rattus norvegicus [16]
  Reduction: 10%
Rattus norvegicus [17]
  Reduction: 19%
Rattus norvegicus [18]
  Reduction: 18%
Rattus norvegicus [19]
  Reduction: 0%

## CC(=O)Oc1ccccc1C(=O)O [ASPIRIN]
Mus musculus [20]
  Analgesia: 60%
Mus musculus [21]
  Analgesia: 20%
Mus musculus [22]
  Analgesia: 90%
Mus musculus [23]
  ED50: 70 mg/kg
Mus musculus [24]
  ED50: 85 mg/kg
[25]
  TD50: 200 mg/kg
Rattus norvegicus [26]
  UD50: 27 mg/kg

## CC(C)Cc1ccc(C(C)C(=O)O)cc1 (stereo not drawn) [IBUPROFEN]
Mus musculus [27]
  Analgesia: 50%
Mus musculus [28]
  Analgesia: 30%
Mus musculus [21]
  Analgesia: 90%
Mus musculus [29]
  NTD50: 470 mg/kg
Rattus norvegicus [26]
  UD50: 60 mg/kg
[30]
  LD50: > 1000 mg/kg

## COc1ccc2c(c1)c(CC(=O)O)c(C)n2C(=O)c1ccc(Cl)cc1 [INDOMETHACIN]
Mus musculus [31]
  Analgesia: 60%
Mus musculus [28]
  Analgesia: 70%
Mus musculus [32]
  Analgesia: 20%
Mus musculus [23]
  ED50: 1 mg/kg
Mus musculus [24]
  ED50: 1 mg/kg
[5]
  LD50: 160 mg/kg
Mus musculus [33]
  Reduction: 11%
Mus musculus [34]
  Reduction: 22%
Mus musculus [35]
  Reduction: 39%
Mus musculus [29]
  NTD50: 110 mg/kg
Rattus norvegicus [36]
  Reduction: 21%
Rattus norvegicus [37]
  Reduction: 13% and 19%
Rattus norvegicus [38]
  Reduction: 21%
Rattus norvegicus [39]
  Reduction: 29%
Rattus norvegicus [40]
  Reduction: 29%
Rattus norvegicus [14]
  Reduction: 25%
Rattus norvegicus [15]
  Reduction: 35%
Rattus norvegicus [19]
  Reduction: 17%
Rattus norvegicus [26]
  UD50: 6 mg/kg
[30]
  LD50: 160 mg/kg

## COc1ccc2cc([C@H](C)C(=O)O)ccc2c1 [NAPROXEN]
[25]
  TD50: 370 mg/kg
Rattus norvegicus [26]
  UD50: 10 mg/kg

## CCCCC1C(=O)N(c2ccccc2)N(c2ccccc2)C1=O [PHENYLBUTAZONE]
Mus musculus [23]
  ED50: 50 mg/kg
Mus musculus [24]
  ED50: 64 mg/kg
Mus musculus [29]
  NTD50: 690 mg/kg
Rattus norvegicus [26]
  UD50: 75 mg/kg
[30]
  LD50: > 300 mg/kg

## Cc1ccc(C(=O)c2ccc(CC(=O)O)n2C)cc1 [TOLMETIN]
Mus musculus [27]
  Analgesia: 40%
Mus musculus [20]
  Analgesia: 80%
Mus musculus [21]
  Analgesia: 60%
Mus musculus [23]
  ED50: 20 mg/kg
Mus musculus [24]
  ED50: 22 mg/kg
Mus musculus [29]
  NTD50: >1000 mg/kg
[41]
  TD50: 63 mg/kg
